Experimental data gathered from unrelated publications.
Lines come from different studies, so protocols differ.
Target: Tyrosine-protein kinase Lyn (LYN, Homo sapiens, UniProt P07948)

| Compound | assay | conditions | remaining binding [%] |
| --- | --- | --- | --- |
| COCCOc1nc(-c2ccc(Cl)nc2)nc2c1CN(C(=O)c1ncn3ccccc13)CC2 | cell-free assay, competition with immobilised ligand | 0.1 µM | 73 |
| O=C(Nc1c[nH]nc1C(=O)NC1CCNCC1)c1cc(F)cc(F)c1 | binding, competition with immobilised ligand | 1 µM | 100 |
| F[C@@H]1CCN(c2nccc(-c3cnn4ncccc34)n2)C1 | binding | 1 µM | 87 |
| FC(F)(F)Oc1cccc(-c2cnc3ccc(-c4ccncc4)nn23)c1 | cell-free assay, competition with immobilised ligand | 5 µM | 93 |
| CN(C)c1nccc(-c2cnc3ncccn23)n1 | binding | 1 µM | 100 |
| CNC(=O)Nc1ccc2c(c1)[C@@]1(CC2)OC(=O)N(CC(=O)N(Cc2ccc(F)cc2)[C@@H](C)C(F)(F)F)C1=O | cell-free assay, competition with immobilised ligand | 1 µM | 100 |
| O=C(c1ccc(Nc2ncc(Cl)c(-c3cc4ccccc4s3)n2)cc1)N1CCC(N2CCCC2)CC1 | binding, competition with immobilised ligand | 1 µM | 83 |
| Cc1ccc(-n2nc(C(C)(C)C)cc2NC(=O)Nc2ccc(-n3c(N)c(C(N)=O)c4nc5ccccc5nc43)cc2)cc1 | cell-free assay, competition with immobilised ligand | 1 µM | 0.85 |
| C[C@@H]1CCN(c2nccc(-c3cnn4ncccc34)n2)C1 | binding | 1 µM | 93 |
| CCC(=O)N[C@@H]1CC[C@H](C(=O)N(C)c2ccc(-c3nc4ccccc4o3)cc2)C1 | cell-free assay, competition with immobilised ligand | 1 µM | 92 |
| CC1CCCN1c1nccc(-c2cnn3ncccc23)n1 (stereo not drawn) | binding | 1 µM | 84 |
| CC1=C(C#N)C(c2ccc3c(c2)c(NC(=O)c2ccccc2C)nn3C)C(C#N)=C(C)N1 | cell-free assay, competition with immobilised ligand | 1 µM | 89 |
| N[C@H]1CCN(c2nccc(-c3cnn4ncccc34)n2)C1 | binding | 1 µM | 99 |
| O=C(c1ccc(Nc2ncc(Cl)c(-c3ccc(Cl)s3)n2)cc1)N1CCC(N2CCCC2)CC1 | binding, competition with immobilised ligand | 1 µM | 87 |
| C=CC(=O)N1CCC(C(=O)NCC(=O)N2CCN(c3nc(-c4cnc(N)nc4C(F)F)nc(N4CCOCC4)n3)CC2)CC1 | binding, competition with immobilised ligand | 1 µM | 100 |
| CN(C)C(=O)Cn1cc(-c2nc([C@@](C)(c3ccc(-c4cnc(N)nc4)cc3)C3CC3)no2)cn1 | cell-free assay, competition with immobilised ligand | 1 µM | 87 |
| CN(CCCC(F)(F)F)c1nccc(-c2cnn3ncccc23)n1 | binding | 1 µM | 86 |
| Cc1cnc(Nc2ccc(C(=O)N3CCC(N4CCCC4)CC3)cc2)nc1-c1cc2ccccc2s1 | binding, competition with immobilised ligand | 1 µM | 78 |
| CN(C)c1nccc(-c2cnn3ncccc23)n1 | binding | 1 µM | 83 |
| COc1cnc(Nc2cccc(S(N)(=O)=O)c2)nc1N1CCN(c2ccccc2)CC1 | binding, competition with immobilised ligand | 1 µM | 92 |
| COc1cc(-c2cn(C3CCc4c(F)cccc4N(CC(F)(F)F)C3=O)nn2)ccc1-n1cnc(C)c1 (stereo not drawn) | cell-free assay, competition with immobilised ligand | 1 µM | 100 |
| c1cncc(-c2cccc(Nc3nccc(NC4CCCCC4)n3)c2)c1 | binding, competition with immobilised ligand | 10 µM | 48 |
| COc1ncc2cc3ccccc3nc2c1C#N | cell-free assay, competition with immobilised ligand | 5 µM | 94 |
| O=C(Nc1cnc(Oc2ccc(F)cc2)nc1)N1CCc2ncccc2[C@@H]1c1ccc(F)cc1 | cell-free assay, competition with immobilised ligand | 1 µM | 82 |
